Experimental data published in ChEMBL document CHEMBL4152346, “Sulfonamido-2-arylbenzoxazole GroEL/ES Inhibitors as Potent Antibacterials against Methicillin-Resistant Staphylococcus aureus (MRSA)” (J Med Chem, 2018).
The source made the active and inactive calls. The rule behind the calls is not given here.

Legend:
Type in all cases: functional, organism-based
[1] = test system: Klebsiella pneumoniae; assay: Antibacterial activity against Klebsiella pneumoniae ATCC 13883 after 6 to 8 hrs
How it was run: (§1)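 Stagnant liquid-culture proliferation assay at 37°C in broth cation-adjusted with 25 mg/L Ca²⁺ and 12.5 mg/L Mg²⁺, with compounds stamped into the wells. […] OD600 turbidity was read at 6–8 h (K. pneumoniae, E. cloacae, P. aeruginosa) or 24 h (A. baumannii). EC50 came from non-linear regression, averaged in log form over replicates.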

[2] = test system: Acinetobacter baumannii; assay: Antibacterial activity against Acinetobacter baumannii ATCC 19606 after 24 hrs; conditions: ATCC 19606 = CIP 70.34 = JCM 6841; how it was run: as §1
[3] = test system: Enterobacter cloacae; assay: Antibacterial activity against Enterobacter cloacae subsp. cloacae ATCC 13047 after 6 to 8 hrs; how it was run: as §1
[4] = test system: Pseudomonas aeruginosa; assay: Antibacterial activity against Pseudomonas aeruginosa ATCC 10145 after 6 to 8 hrs; how it was run: as §1

SMILES	Activity [1]	Activity [2]	Activity [3]	Activity [4]
O=S(=O)(Nc1ccc(-c2nc3cc(NS(=O)(=O)c4ccc(O)cc4)ccc3o2)cc1)c1ccc(O)cc1	Active	Active	Active	Active
O=C(O)c1ccc(S(=O)(=O)Nc2ccc(-c3nc4cc(NS(=O)(=O)c5ccc(C(=O)O)cc5)ccc4o3)cc2)cc1	inactive	inactive	inactive	inactive
COc1ccc(S(=O)(=O)Nc2ccc(-c3nc4cc(NS(=O)(=O)c5ccc(OC)cc5)ccc4o3)cc2)cc1	inactive	inactive	inactive	inactive
O=S(=O)(Nc1ccc(-c2nc3cc(NS(=O)(=O)c4cccc(O)c4)ccc3o2)cc1)c1cccc(O)c1	inactive	inactive	inactive	inactive
O=S(=O)(Nc1ccc(-c2nc3cc(NS(=O)(=O)c4ccc(C(F)(F)F)cc4)ccc3o2)cc1)c1ccc(C(F)(F)F)cc1	inactive	inactive	inactive	inactive
O=S(=O)(Nc1ccc(-c2nc3cc(NS(=O)(=O)c4ccccc4C(F)(F)F)ccc3o2)cc1)c1ccccc1C(F)(F)F	inactive	inactive	inactive	inactive
COc1cccc(S(=O)(=O)Nc2ccc(-c3nc4cc(NS(=O)(=O)c5cccc(OC)c5)ccc4o3)cc2)c1	inactive	inactive	inactive	inactive
O=S(=O)(Nc1ccc(-c2nc3cc(NS(=O)(=O)c4ccccc4)ccc3o2)cc1)c1ccccc1	inactive	inactive	inactive	inactive
O=S(=O)(Nc1ccc(-c2nc3cc(NS(=O)(=O)c4ccccc4O)ccc3o2)cc1)c1ccccc1O	inactive	inactive	inactive	inactive
COC(=O)c1ccccc1S(=O)(=O)Nc1ccc(-c2nc3cc(NS(=O)(=O)c4ccccc4C(=O)OC)ccc3o2)cc1	inactive	inactive	inactive	inactive
O=[N+]([O-])c1cccc(S(=O)(=O)Nc2ccc(-c3nc4cc(NS(=O)(=O)c5cccc([N+](=O)[O-])c5)ccc4o3)cc2)c1	inactive	inactive	inactive	inactive
O=S(=O)(Nc1ccc(-c2nc3cc(NS(=O)(=O)c4cccc(F)c4)ccc3o2)cc1)c1cccc(F)c1	inactive	inactive	inactive	inactive
O=S(=O)(Nc1ccc(-c2nc3cc(NS(=O)(=O)c4cccc5ccccc45)ccc3o2)cc1)c1cccc2ccccc12	inactive	inactive	inactive	inactive
O=S(=O)(Nc1ccc(-c2nc3cc(NS(=O)(=O)c4ccccc4Br)ccc3o2)cc1)c1ccccc1Br	inactive	inactive	inactive	inactive
O=S(=O)(Nc1ccc(-c2nc3cc(NS(=O)(=O)c4cccs4)ccc3o2)cc1)c1cccs1	inactive	inactive	inactive	inactive
O=S(=O)(Nc1ccc(-c2nc3cc(NS(=O)(=O)c4ccc5nsnc5c4)ccc3o2)cc1)c1ccc2nsnc2c1	inactive	inactive	inactive	inactive
CCCS(=O)(=O)Nc1ccc(-c2nc3cc(NS(=O)(=O)CCC)ccc3o2)cc1	inactive	inactive	inactive	inactive
O=S(=O)(Nc1ccc(-c2nc3cc(NS(=O)(=O)C(F)(F)F)ccc3o2)cc1)C(F)(F)F	inactive	inactive	inactive	inactive
COc1ccccc1S(=O)(=O)Nc1ccc(-c2nc3cc(NS(=O)(=O)c4ccccc4OC)ccc3o2)cc1	inactive	inactive	inactive	inactive
N#Cc1cccc(S(=O)(=O)Nc2ccc(-c3nc4cc(NS(=O)(=O)c5cccc(C#N)c5)ccc4o3)cc2)c1	inactive	inactive	inactive	inactive
COC(=O)c1cccc(S(=O)(=O)Nc2ccc(-c3nc4cc(NS(=O)(=O)c5cccc(C(=O)OC)c5)ccc4o3)cc2)c1	inactive	inactive	inactive	inactive

SMILES	Activity [1]	Activity [2]	Activity [3]	Activity [4]
O=C(O)c1cccc(S(=O)(=O)Nc2ccc(-c3nc4cc(NS(=O)(=O)c5cccc(C(=O)O)c5)ccc4o3)cc2)c1	inactive	inactive	inactive	inactive
COC(=O)c1ccc(S(=O)(=O)Nc2ccc(-c3nc4cc(NS(=O)(=O)c5ccc(C(=O)OC)cc5)ccc4o3)cc2)cc1	inactive	inactive	inactive	inactive
O=S(=O)(Nc1ccc(-c2nc3cc(NS(=O)(=O)c4ccc5ccccc5c4)ccc3o2)cc1)c1ccc2ccccc2c1	inactive	inactive	inactive	inactive
Cc1ccc(S(=O)(=O)Nc2ccc(-c3nc4cc(NS(=O)(=O)c5ccc(C)cc5)ccc4o3)cc2)cc1	inactive	inactive	inactive	inactive
O=S(=O)(Nc1ccc(-c2nc3cc(NS(=O)(=O)c4ccc(F)cc4)ccc3o2)cc1)c1ccc(F)cc1	inactive	inactive	inactive	inactive
Nc1ccc(S(=O)(=O)Nc2ccc(-c3nc4cc(NS(=O)(=O)c5ccc(N)cc5)ccc4o3)cc2)cc1	inactive	inactive	inactive	inactive
Nc1cccc(S(=O)(=O)Nc2ccc(-c3nc4cc(NS(=O)(=O)c5cccc(N)c5)ccc4o3)cc2)c1	inactive	inactive	inactive	inactive
O=S(=O)(Cc1ccccc1)Nc1ccc(-c2nc3cc(NS(=O)(=O)Cc4ccccc4)ccc3o2)cc1	inactive	inactive	inactive	inactive
O=[N+]([O-])c1ccccc1S(=O)(=O)Nc1ccc(-c2nc3cc(NS(=O)(=O)c4ccccc4[N+](=O)[O-])ccc3o2)cc1	inactive	inactive	inactive	inactive
O=S(=O)(Nc1ccc(-c2nc3cc(NS(=O)(=O)c4cccc(Cl)c4)ccc3o2)cc1)c1cccc(Cl)c1	inactive	inactive	inactive	inactive
Nc1ccccc1S(=O)(=O)Nc1ccc(-c2nc3cc(NS(=O)(=O)c4ccccc4N)ccc3o2)cc1	inactive	inactive	inactive	inactive
O=S(=O)(Nc1ccc(-c2nc3cc(NS(=O)(=O)c4ccccc4F)ccc3o2)cc1)c1ccccc1F	inactive	inactive	inactive	inactive
Cc1ccc(S(=O)(=O)Nc2ccc(-c3nc4ccc(NS(=O)(=O)c5ccc(C)cc5)cc4[nH]3)cc2)cc1	inactive	inactive	inactive	inactive
N#Cc1ccccc1S(=O)(=O)Nc1ccc(-c2nc3cc(NS(=O)(=O)c4ccccc4C#N)ccc3o2)cc1	inactive	inactive	inactive	inactive
CS(=O)(=O)Nc1ccc(-c2nc3cc(NS(C)(=O)=O)ccc3o2)cc1	inactive	inactive	inactive	inactive
O=S(=O)(Nc1ccc(-c2nc3cc(NS(=O)(=O)c4cccc5nsnc45)ccc3o2)cc1)c1cccc2nsnc12	inactive	inactive	inactive	inactive
Cc1ccccc1S(=O)(=O)Nc1ccc(-c2nc3cc(NS(=O)(=O)c4ccccc4C)ccc3o2)cc1	inactive	inactive	inactive	inactive
Cc1cccc(S(=O)(=O)Nc2ccc(-c3nc4cc(NS(=O)(=O)c5cccc(C)c5)ccc4o3)cc2)c1	inactive	inactive	inactive	inactive
O=c1ccc2cc(S(=O)(=O)Nc3ccc(-c4nc5cc(NS(=O)(=O)c6ccc7oc(=O)ccc7c6)ccc5o4)cc3)ccc2o1	inactive	inactive	inactive	inactive
O=S(=O)(Nc1ccc(-c2nc3cc(NS(=O)(=O)c4cccc(Br)c4)ccc3o2)cc1)c1cccc(Br)c1	inactive	inactive	inactive	inactive
